Only some compounds are listed: those with a hit (about 3.3% of all), similar ones and a draw of the others.
HTRA1 inhibitor: inhibitors of human serine peptidase HTRA1; inhibition, % at 5.96 µM; recombinant HTRA1, FP-rhodamine activity-based probe, fluorescence polarization; 340,000 tested, 0.5% active; in the data active = inhibition above about 36%;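 note: 0% = enzyme with DMSO and 100% = wells lacking enzyme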
PRMT1 FP inh: inhibitors of human PRMT1. inhibition, % at 2.79 µM. recombinant PRMT1, activity-based probe fluorescence polarization. 370,000 tested, 1.3% active. Q99873. AID 652257;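 active = inhibition above about 21% made by adding two undisclosed values, limit read from the data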
SIAE primary: blocks human sialic acid acetylesterase; Q9HAT2; SIAE FP-Rh probe binding, fluorescence polarization; inhibition, % at 9.66 µM; 370,000 tested, 0.69% active; AID 1053197;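 active = inhibition above a cutoff: mean of compounds within the control limits plus 3 SD of those, cut at about 17% in these data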;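 note: 0% = plate median of compound wells and 100% = probe without SIAE protein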
Target sequence (Q9HAT2 whole entry, looked up): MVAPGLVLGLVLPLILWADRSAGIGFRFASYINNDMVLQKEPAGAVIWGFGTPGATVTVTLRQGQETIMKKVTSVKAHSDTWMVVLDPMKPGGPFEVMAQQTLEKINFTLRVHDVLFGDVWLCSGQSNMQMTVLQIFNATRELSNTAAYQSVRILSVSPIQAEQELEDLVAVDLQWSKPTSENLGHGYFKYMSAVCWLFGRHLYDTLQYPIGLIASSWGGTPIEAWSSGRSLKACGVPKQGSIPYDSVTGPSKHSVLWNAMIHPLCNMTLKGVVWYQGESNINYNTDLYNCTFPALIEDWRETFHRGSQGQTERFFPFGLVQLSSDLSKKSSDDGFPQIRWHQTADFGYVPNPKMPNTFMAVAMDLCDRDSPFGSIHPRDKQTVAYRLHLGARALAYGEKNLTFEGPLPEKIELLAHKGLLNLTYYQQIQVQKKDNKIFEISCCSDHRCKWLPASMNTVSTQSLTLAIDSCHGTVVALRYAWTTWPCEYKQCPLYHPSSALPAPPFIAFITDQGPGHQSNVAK
rCAG binder: molecules binding r(CAG) RNA repeats | r(CAG) RNA repeat, TO-PRO-1 dye displacement fluorescence | inhibition, % at 3 µM | 370,000 tested, 1.3% active | AID 651821;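 active = inhibition above the plate cutoff, the mean of all test compounds on that plate plus 3 SD, cut at about 35% in these data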;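 note: 0% = DMSO alone and 100% = 100 µM mitoxantrone as full dye displacement; higher means more dye released from RNA so lower well fluorescence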
ABHD4 inh: inhibitors of mouse ABHD4; purified mABHD4, FP-Rh probe fluorescence polarization; 370,000 tested, 0.54% active; Q8VD66; inhibition, % at 8.92 µM;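 active = inhibition exceeding the mean over every tested compound plus 3 SD, cut at about 30% in these data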;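 note: 0% = plate median of compound wells and 100% = S159A mutant with DMSO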
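Test system: mABHD4 protein; Read-out basis: % inhibition; Incubation: 45 min + 60 min at 25 °C; Repeats: single replicate; Technique: fluorescence polarization with parallel and perpendicular emission, 525/598 nm; Compound: 8.92 µM, single dose; Benchmarks: full inhibition S159A mutant plus DMSO, zero as sample-well median.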
Starred values were filed as active, the others as inactive; . = no result given.

SMILES	HTRA1 inhibitor	PRMT1 FP inh	SIAE primary	rCAG binder	ABHD4 inh
NS(=O)(=O)c1ccc(NC(=S)NC2CCCCCC2)cc1	-0.8	24.5*	3.1	7.3	-5.2
Cn1c(CNC(=O)c2ccc(F)cc2)cc2ccccc21	-28.2	-3.4	5.9	-0.4	-7.3
Cc1nc(NC(=O)c2ccco2)sc1-c1csc(Nc2ccc(Cl)cc2Cl)n1	-16.4	-0.1	1.0	48.4*	3.9
CCOc1ccc(N2C(=O)CC(SCCN)C2=O)cc1 (stereo unspecified)	6.8	22.2*	-4.0	6.3	5.1
CC(C)c1ccc(NC(=O)Nc2nc(C(N)C(C)C)cs2)cc1 (stereo unspecified)	.	-2.8	4.1	31.0	15.3
CCN(CC)c1ccc2cc(NC(=O)CCC(=O)O)c(=O)oc2c1	18.9	34.0*	9.3	-22.5	58.5*
O=C(CSc1nc2nc(-c3cccs3)cc(C(F)(F)F)c2c(=O)[nH]1)Nc1ccc(F)c(F)c1	-96.9	0.1	-66.8	67.6*	-57.7
COc1cc(-c2nc3ccccn3c2/N=C/c2ccc(F)cc2)ccc1O	-9.3	-4.7	3.0	-2.3	2.6
CC(=O)Nc1ccc(SCc2ncc(-c3ccccc3)o2)cc1	-11.7	22.5*	7.5	-3.5	1.5
Oc1c(CN2CCc3ccccc3C2)cc(Cl)c2cccnc12	69.3*	.	.	.	.
O=C(Nc1ccc(S(=O)(=O)Nc2ncccn2)cc1)C1=COCCO1	0.2	21.9*	-0.3	6.8	-6.3
O=C(Nc1ccc(N2CCCCC2)cc1)c1ccccc1	-11.5	0.2	-2.4	-3.7	0.1
C=CCn1c(SCC(=O)N2CCOCC2)nc2scc(-c3ccco3)c2c1=O	-1.2	.	.	.	.
CC(=O)C1=C(c2ccccc2)N(C(C)=O)n2c(C)nnc2S1	3.6	73.5*	1.9	-1.2	1.2
COc1cccc(Cn2cc(COC(=O)N3CCOCC3)nn2)c1	.	1.2	0.4	3.1	0.3
CCOC(=O)N1CCN(C(=O)C[C@H]2C[C@@]3(C(=O)OC)C(=C[C@H](C4CCCC4)O[C@@H]3C)N(CCc3ccc(OC)c(OC)c3)C2=O)CC1	.	-0.9	3.4	3.5	2.8
O=C(NC(=S)NCc1ccccc1)c1ccc2c(c1)OCO2	-15.1	-1.8	0.3	-2.9	-6.8
C[N+]1=C(N)N[C@@]2(C=C3CCCCC3n3c(=O)n(-c4ccccc4)c(=O)n32)C1 (stereo partly specified)	.	6.3	-0.9	2.0	3.9
CCOC(=O)[C@@]12CCC3=C1N(CCC3)C(=O)[C@H](CC(=O)NCCc1ccccc1OC)C2	.	4.3	4.3	-1.2	1.9
O=C(Nc1cccc(C(F)(F)F)c1)Oc1ccc(Cl)c2cccnc12	45.8*	-9.3	-16.1	4.5	-34.6
CCOC(=O)C1=C(O)/C(=C/c2ccc(-c3ccccc3C(=O)O)o2)SC1=Nc1ccc(C)cc1	23.8	4.9	-3.2	27.9	22.5
O=C(CN1CCC(NC(=O)Nc2ccc(Cl)cc2)CC1)Nc1ccc2c(c1)OCCO2	.	4.1	-1.4	5.2	-3.2
Cc1cccc2c1CCC1CN(Cc3ccccc3)S(=O)(=O)N21 (stereo unspecified)	.	-0.9	2.9	.	-11.1
O=C(O)CCc1ccc(-c2ccccc2)n1CC(=O)O	-7.5	23.2*	-2.9	6.8	-2.1
COc1ccc(CNC(=O)c2[nH]c(C(F)(F)F)nc2-c2ccccc2)cc1OC	.	-5.7	5.4	3.1	1.5
SMILES	HTRA1 inhibitor	PRMT1 FP inh	SIAE primary	rCAG binder	ABHD4 inh
NC(c1ccccc1)c1cccs1 (stereo unspecified)	.	3.0	1.6	0.5	-1.2
O=C(Oc1ccccc1)c1cccc2cccc(C(=O)Oc3ccccc3)c12	.	-4.6	-14.7	4.0	9.2
CN1c2ccccc2C(O)=C(C(=S)Nc2ccc(Cl)cc2)S1(=O)=O	-14.0	10.6	-5.1	68.5*	-6.9
O=C1c2c([N+](=O)[O-])cc([N+](=O)[O-])cc2S(=O)N1Cc1ccccc1 (stereo unspecified)	-0.7	21.4*	2.2	5.3	9.6
COc1ccc(-c2nc3ccccc3c(=O)n2NC(=S)N(C)C)cc1	-2.0	24.5*	1.4	-0.4	-1.3
COc1ccccc1Nc1nc(NCc2ccco2)c2ccccc2n1	.	-1.1	4.0	10.8	3.1
COc1cccc(CNC(=O)CN2CCCc3ccccc32)c1OC	.	9.2	3.6	2.8	4.2
Cc1ccc(C)c(/C=N/Nc2nc3ccccc3c(=O)n2O)c1	.	24.7*	3.8	0.4	9.6
N#CC1=C(N)N(c2ccc(F)cc2)C2=C(C1c1ccc(O)cc1)S(=O)(=O)CC2 (stereo unspecified)	16.3	7.0	4.2	35.4*	1.4
N#Cc1c(SCC(=O)Nc2cccc(F)c2)sc2c(O)cc(=O)[nH]c12	-19.7	20.2	-5.4	60.7*	-40.1
COc1ccc(N=C(NN)c2ccc3ccccc3n2)cc1	-14.1	26.7*	-1.6	5.7	3.0
CCCOc1ccc(N2C(=O)CC(NCc3ccc(S(N)(=O)=O)cc3)C2=O)cc1 (stereo unspecified)	2.6	17.6	10.4	1.2	-1.4
N#Cc1ccsc1NC(=O)c1ccc2ncsc2c1	-9.6	21.6*	-12.1	9.0	-2.7
O=C(CCCc1c[nH]c2ccccc12)N1CCN(c2ccc(N3CCOCC3)nn2)CC1	8.9	-3.9	18.8*	3.6	5.0
COc1cc(C(=O)Nc2scc(-c3ccccc3)c2C(=O)O)cc(OC)c1OC	-1.1	5.0	7.6	49.3*	-10.1
CCNc1ccc(Br)cc(C(=O)/C=C/c2c(Cl)cccc2Cl)c1=O	57.7*	.	.	.	.
CCCCN(Cc1cc2cc(OC)ccc2[nH]c1=O)C(=O)c1ccco1	-5.3	24.4*	-2.0	2.7	-7.5
COc1ccc(S(=O)(=O)N2N=C(c3cccc(NS(C)(=O)=O)c3)CC2c2ccco2)cc1 (stereo unspecified)	-5.8	23.5*	-7.6	16.2	6.4
C=CCn1c(SCC(=O)NC23CC4CC(CC(C4)C2)C3)nc2cc(C(=O)O)ccc2c1=O	-4.8	4.2	-6.9	34.5*	-5.5
COc1ccccc1CN1CCCC(N2CCN(c3ccccc3OC)CC2)C1 (stereo unspecified)	6.7	1.1	0.0	-9.6	3.1
Cc1ccc(OCC(=O)Nc2ccc3c4c(cccc24)CC3)c(C)c1	-2.5	-4.1	-1.7	2.5	-2.2
COc1ccc(C(=O)Nc2ccc(S(=O)(=O)Nc3cc(C)nc(C)n3)cc2)c(OC)c1	-0.2	21.2*	-9.1	13.3	-4.8
CC1(c2ccc([N+](=O)[O-])cc2)Nc2ccccc2S1 (stereo unspecified)	14.7	45.1*	11.8	12.2	11.4
COc1ccc(-c2cc(-c3nnc(COC(=O)c4ccncc4)o3)c3ccccc3n2)cc1OC	-16.2	-2.2	-12.9	13.4	-5.1

Source: PubChem (The Scripps Research Institute Molecular Screening Center)
